Experimental data as given in paper PMC3557599 (Toxicology and applied pharmacology, 2012).
Where two headings read alike, the source gives them in different places.

Experiments:
[1] = Reaction with GSH in the presence of filtered rat liver cytosol; format: in vitro ADME; details: for Half-life +GSH + Cytosol: 0.459 mM compound, 1.53 mM GSH, filtered rat liver cytosol 2 mg/mL, 37°C; for reduction of half-life in the presence of liver cytosol: +GSH + cytosol vs +GSH alone
In short: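 Rat liver cytosol came from male Sprague-Dawley rats (180–225 g). It was filtered three times through centrifugal filters with pH 7.4 phosphate buffer to strip GSH and small molecules, and protein was measured by Lowry. Test compound (0.459 mM), GSH (1.53 mM) and cytosol (2 mg/mL) were incubated at 37°C. Aliquots were taken every 2.5 or 5 min, TFA-acidified, and run on C18 HPLC with UV detection. Diastereomer half-lives came from first-order kinetics.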

rats = details: 230 µmol/kg b.w. ref Lash et al., 1994; cited from earlier work
male Sprague-Dawley rats = format: in vivo, rat; details: 230 µmol/kg b.w. i.p.; for BUN levels compared to control (saline-treated) rats / AST and ALT levels: 24 h after dosing; for AST and ALT levels: vs saline-treated rats; for Urine protein/creatinine ratio: vs saline; for urine volume: saline-treated rats 0.20 ± 0.04 dL; for nephrotoxicity based on the biochemical endpoints assayed: equimolar comparison
[2] = Reactivity toward GSH in phosphate buffer pH 7.4 at 37°C; format: physicochemical
In short: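 Test compound (0.459 mM) and GSH (1.53 mM) were incubated in 0.1 M KH2PO4/0.1 M KCl/5 mM Na2EDTA, pH 7.4, in a shaking bath at 37°C. Aliquots were taken every 5–10 min for up to 60 min and TFA-acidified. Analysis was C18 HPLC with an acetonitrile/0.1% TFA gradient, reading UV 220 nm for sulfoxide loss and 260 nm for products. Diastereomer half-lives came from first-order kinetics. Conjugates (3 mM compound, 10 mM GSH, 1 h) were isolated and identified by positive-ESI LC/MS-TOF.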

[3] = test system: isolated rat renal proximal tubule cells; details: cited from earlier work
[4] = ref Commandeur et al., 1991; cited from earlier work
kidneys of male rats = test: Kidney histopathology, grading of tubular necrosis in inner and outer zone; format: in vivo, rat; details: 230 µmol/kg b.w. i.p., 24 h post treatment

Molecule	Half-life +GSH + Cytosol [1]	reduction of half-life in the presence of liver cytosol [1]	BUN levels compared to control (saline-treated) rats (male Sprague-Dawley rats)	reaction with GSH (formation of glutathione conjugates) [2]	kidney region primarily affected by lesions (kidneys of male rats)	other results
CC(=O)N[C@@H](C[S+]([O-])C(Cl)=CCl)C(=O)O (single isomer, unassigned) [NA-DCVCS I, N-acetyl-S-(1,2-dichlorovinyl)-L-cysteine sulfoxide]	5.4 min	2 fold	–	–	–	–
CC(=O)N[C@@H](C[S+]([O-])C(Cl)=CCl)C(=O)O (single isomer, unassigned) [NA-DCVCS II, N-acetyl-S-(1,2-dichlorovinyl)-L-cysteine sulfoxide]	2.3 min	10 fold	–	–	–	–
N[C@@H](CSC(Cl)=CCl)C(=O)O [DCVC, S-(1,2-dichlorovinyl)-L-cysteine]	–	–	–	–	–	kidney histopathology (rats): scattered, patchy foci of tubular necrosis
CC(=O)N[C@@H](CSC(Cl)=CCl)C(=O)O [NA-DCVC, N-Acetyl-S-(1,2-dichlorovinyl)-L-cysteine]	–	–	approximately 3 fold	not reactive with GSH	cortico-medullary proximal tubules (S2–S3 segments)	Urinary excretion of glucose over 24 h compared to saline-treated rats (male Sprague-Dawley rats): 113 fold; AST and ALT levels (male Sprague-Dawley rats): not different from saline-treated rats; Urine protein/creatinine ratio (male Sprague-Dawley rats; 24 h urine): elevated; urine volume (male Sprague-Dawley rats; 24 h urine): 0.32 ± 0.11 dL; nephrotoxicity based on the biochemical endpoints assayed (male Sprague-Dawley rats): less nephrotoxic than DCVCS; cytotoxicity ([3]; isolated rat proximal tubule cells ref Commandeur et al., 1991): less cytotoxic then DCVC; mutagenicity in the Ames test [4]: strong mutagen
CC(=O)N[C@@H](C[S+]([O-])C(Cl)=CCl)C(=O)O (stereo partly drawn) [NA-DCVCS, N-acetyl-S-(1,2-dichlorovinyl)-L-cysteine sulfoxide]	–	–	approximately 3 fold	the corresponding glutathione conjugates were detected	cortico-medullary proximal tubules (S2–S3 segments)	Urinary excretion of glucose over 24 h compared to saline-treated rats (male Sprague-Dawley rats): 89 fold; AST and ALT levels (male Sprague-Dawley rats): not different from saline-treated rats; Urine protein/creatinine ratio (male Sprague-Dawley rats; 24 h urine): elevated; nephrotoxicity based on the biochemical endpoints assayed (male Sprague-Dawley rats): less nephrotoxic than DCVCS; cytotoxicity ([3]; isolated rat renal proximal tubule cells ref Werner et al., 1996): more cytotoxic than NA-DCVC
S-(1,2-dichlorovinyl)-L-cysteine sulfoxide [DCVCS I, reference compound]	1.4 min	10 fold	–	–	–	–
S-(1,2-dichlorovinyl)-L-cysteine sulfoxide [DCVCS II, reference compound]	3.1 min	2 fold	–	–	–	–
S-(1,2-dichlorovinyl)-L-cysteine sulfoxide [DCVCS, reference compound]	–	–	7 fold	the corresponding glutathione conjugates were detected	outer cortical proximal tubules (S1–S2 segments)	anuric rats (male Sprague-Dawley rats; 24 h): two out of the four; Glucose excretion (male Sprague-Dawley rats; 24 h urine, rats anuric or producing little urine): not different than saline-treated rats; urine volume (male Sprague-Dawley rats; 24 h urine): 0.05 ± 0.07 dL
